From PubChem BioAssay AID2430 (Vanderbilt High Throughput Screening Facility, 2010)
Values without a mark were called inactive. No rule for the calls is given here.

These compounds were tested against Muscarinic acetylcholine receptor M2 (Homo sapiens) (UniProt P08172) (assay: potentiation of ACh calcium response at M2 – cell-based, CHO-K1 M2/Gqi5, Fluo-4 calcium, ACh EC20, selectivity assay for M1 muscarinic PAM project, dose response (AID 2430)). Conditions: CHO-K1 M2/Gqi5 calcium Fluo-4, ACh EC20 PAM mode; series mostly up to 30 µM; percent of max ACh response: at the top concentration.
Procedure, shortened: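 Measured by – calcium flux measured with Fluo-4 fluorescent dye · System – CHO-K1 cells transfected with human M2 receptor and Gqi5 · Incubation – 37 °C dye loading, 1.5 min compound, 50 s ACh, 25 °C · Buffer or medium – HEPES- and probenecid-supplemented HBSS, pH 7.4 · Dosing – test compound with 0.3% DMSO final · Reagent – ACh near EC20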

Chain of Muscarinic acetylcholine receptor M2 (Homo sapiens) (P08172 whole entry, looked up): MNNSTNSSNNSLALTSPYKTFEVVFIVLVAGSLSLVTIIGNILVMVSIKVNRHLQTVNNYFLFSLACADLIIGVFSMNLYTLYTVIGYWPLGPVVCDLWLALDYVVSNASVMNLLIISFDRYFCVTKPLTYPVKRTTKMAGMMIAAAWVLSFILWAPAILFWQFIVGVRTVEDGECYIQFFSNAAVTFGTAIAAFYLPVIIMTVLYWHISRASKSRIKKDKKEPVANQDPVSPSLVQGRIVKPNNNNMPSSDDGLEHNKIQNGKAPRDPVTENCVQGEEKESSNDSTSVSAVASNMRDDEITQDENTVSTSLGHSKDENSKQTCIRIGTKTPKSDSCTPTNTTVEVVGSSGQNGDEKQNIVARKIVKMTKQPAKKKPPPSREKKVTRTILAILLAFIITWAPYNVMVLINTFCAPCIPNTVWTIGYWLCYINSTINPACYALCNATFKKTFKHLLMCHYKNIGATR

Row | SMILES | percent of max ACh response [%]
1 | O=C1C(=O)N(Cc2ccc(Oc3ccccc3)cc2)c2ccc(OC(F)(F)F)cc21 | 10.6
2 | Cn1cc(-c2cc(F)c(CN3C(=O)C(=O)c4ccccc43)c(F)c2)cn1 | 23.3
3 | Cn1cc(-c2ccc(CN3C(=O)C(=O)c4ccccc43)c(F)c2)cn1 | 26.4
4 | Cc1cc(NC(=O)CS(=O)(=O)c2cn(Cc3cc(Br)ccc3F)c3ccccc23)no1 | 13.4
